The nature of data set [1]: Selectivity index, ratio of CC50 for human HepG2 cells to IC50 for multi-drug resistant Plasmodium falciparum K1 infected in human erythrocytes.
In data set [2] the test system is Plasmodium yoelii. Description: Antiplasmodial activity against liver stage of Plasmodium yoelii 17X NL sporozoites infected in human HepG2 cells expressing CD81 after 48 hrs by DAPI staining-based immunofluorescence analysis. Type of data set: functional, organism-based. The following applies: HepG2, 48 h. The gist of the method:
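HepG2/CD81 cells were grown in D-MEM with 10% FBS. 25×10^3 cells/well went on collagen-coated wells; after 24 h they received compound and 5000 P. yoelii sporozoites together, then were spun 900 × g for 10 min at 4 °C. Treatment was renewed at 3 h and 24 h. At 48 h cells were methanol-fixed, stained with anti-HSP70 immunofluorescence, and parasites counted by microscopy. IC50 is 50% fewer parasites than in 0.5% DMSO controls.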

Data set [3] is described as follows: Cytotoxicity against human HepG2 cells expressing CD81 assessed as cell viability after 72 hrs by MTT assay. It is filed as cell-based. Background: Tetrazolium dyes change colour on reduction, which living cells bring about.
Data set [4] in a line: Selectivity index, ratio of CC50 for human HepG2 cells to IC50 for chloroquine-sensitive Plasmodium falciparum 3D7 infected in human erythrocytes. It is filed as functional. A digest of the protocol:
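SI = HepG2 CC50 (72 h MTT) / P. falciparum IC50. […] Cultures were exposed 72 h at 37 °C to compound (DMSO final <0.5%), in duplicate. Growth was read by SYBR Green I lysis fluorescence (ex 497, em 520 nm), from three independent experiments.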

Data set [5] has as its system Plasmodium falciparum. Description: Antiplasmodial activity against chloroquine-sensitive Plasmodium falciparum 3D7 infected in human erythrocytes assessed as parasite growth inhibition after 72 hrs by SYBR Green I dye-based fluorescence assay. It is filed as functional, organism-based. The gist of the method: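 Parasites grown in A+ human erythrocytes (2.5% haematocrit) in RPMI 1640 with 25 mM HEPES, 25 mM NaHCO3 and 10% A+ serum, at 37 °C under 6% CO2/14% O2/80% N2. Rings were sorbitol-synchronized. Compounds in DMSO (<0.5% final) were incubated 72 h at 2% haematocrit and 1% parasitaemia. SYBR Green lysis read at ex 497/em 520 nm; duplicates; IC50 from three independent experiments.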

A short description of data set [6]: Selectivity index, ratio of CC50 for human HepG2 cells expressing CD81 to IC50 for liver stage of Plasmodium yoelii 17X NL sporozoites infected in human HepG2 cells expressing CD81. It is filed as functional.
Data set [7] relates to Plasmodium falciparum. Description: Antiplasmodial activity against multi-drug resistant Plasmodium falciparum K1 infected in human erythrocytes assessed as parasite growth inhibition after 72 hrs by SYBR Green I dye-based fluorescence assay. It is filed as functional, organism-based. The following applies: read-out: IC50.
Data set [8] can be described thus: (§1) Cytotoxicity against human HepG2 cells assessed as cell viability after 72 hrs by MTT assay. Type of data set: cell-based. The following applies: HepG2 cells. A digest of the protocol:
(§2)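 Cells were kept in RPMI with 10% FBS. 5×10^3 cells/well were settled 24 h, then exposed to compound from DMSO (final <0.5%): CHO for 24 h, HepG2 for 72 h, in duplicate. Wells were checked for precipitate. MTT was added for 2 h at 37 °C, formazan dissolved in DMSO, and A570 read (630 nm reference). Viability is % of untreated cells; CC50 from non-linear regression, mean of three experiments.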

Data set [9] in a line: Cytotoxicity against human HepG2 cells expressing CD81 assessed as cell viability after 72 hrs by CellTiter-glo assay. Type of data set: cell-based. Background: Cellular ATP, detected with luciferase, serves as a proxy for viable cell number.
A short description of data set [10]: Cytotoxicity against CHO cells assessed as cell viability after 24 hrs by MTT assay. It is filed as cell-based, Cricetulus griseus. The following applies: chinese hamster. The gist of the method:
as §2

Data set [11] has as its system Plasmodium berghei. Description: Antiplasmodial activity against chloroquine-sensitive Plasmodium berghei NK65 infected in Swiss mouse assessed as reduction in parasitemia at 2.5 mg/kg, ip bid administered for 4 days measured on day 4 by Giemsa staining relative to control. It is filed as functional. Set-up: scale not given: the % may be the effect or the level left. The following applies: route intraperitoneal. A digest of the protocol:
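Male Swiss mice (20 ± 2 g) were infected on day 0 with 10^7 parasitized cells in 0.9% saline. Groups of 5 were dosed ip at 2.5 mg/kg twice a day from day 0 to day 3.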

Data set [12] can be described thus: Inhibition of hemozoin polymerization after 24 hrs by spectroscopic analysis. It is filed as functional. A digest of the protocol: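 Hemozoin (4 mM solution in 0.1 M NaOH) was mixed with compound at drug:heme ratios of 1:1 to 8:1, in triplicate. Acetic acid was added to pH 3, and samples were incubated 24 h at 37 °C. Soluble, DMSO-soluble and pellet fractions were separated by centrifugation. Each fraction was quantified at A405 against a hemozoin standard curve. IC50 is 50% decrease in polymerization.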

Data set [13] has as its system Salmonella typhimurium. Description: Mutagenicity in Salmonella typhimurium TA97A at 2.5 mM after 1 hr by Ames test in presence of S9 fraction. Type of data set: toxicity, organism-based. The following applies: salmonella enterica subsp. enterica serovar typhimurium, s9, 1 h, 2500 µM. The gist of the method:
(§3)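 Tester strains were grown overnight in nutrient broth. Top agar was added and the mix plated on Vogel-Bonner agar. Revertants were counted after 48 h at 37 °C in the dark. A twofold rise over spontaneous revertants counts as mutagenic.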

For data set [14], the system named is Leishmania donovani. Description: Antileishmanial activity against promastigote stage of Leishmania donovani assessed as parasite growth inhibition after 72 hrs by MTT assay. It is filed as functional, organism-based. A digest of the protocol: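 L. donovani promastigotes were grown at 27 °C in Schneider's medium with 10% FBS. 1×10^6 log-phase cells/well were exposed to compound from DMSO (final <0.5% v/v) for 72 h at 27 °C, in duplicate. MTT was then added for 6 h, formazan dissolved in DMSO, and A570 read (630 nm reference). IC50 came from non-linear regression, mean of three independent experiments.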

Data set [15] has as its system Salmonella typhimurium. In words: Mutagenicity in Salmonella typhimurium TA100 at 2.5 mM after 1 hr by Ames test in presence of S9 fraction. It is filed as toxicity, organism-based. The following applies: salmonella enterica subsp. enterica serovar typhimurium, s9, 1 h, 2500 µM. A digest of the protocol: as §3
On the technique in general: The Ames test uses bacterial strains that need an amino acid and regain growth without it when mutated back.

Data set [16] in a line: Inhibition of Plasmodium falciparum DHFR after 48 hrs. The gist of the method: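 Recombinant S. cerevisiae whose own DHFR is replaced by the P. falciparum DHFR domain was used. 1×10^4 cells were grown in YEPD with compound from DMSO (final <0.5%) at 30 °C for 48 h, in duplicate. Growth was read as A660. IC50 (50% growth inhibition) came from non-linear regression.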

The subject of data set [17] is Plasmodium falciparum. Description: Antiplasmodial activity against multi-drug resistant Plasmodium falciparum K1 infected in human erythrocytes assessed as parasite growth inhibition after 72 hrs by SYBR Green I dye-based fluorescence assay in presence of ascorbic acid. Type of data set: functional, organism-based. The following applies: K1, 72 h. A digest of the protocol: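 Same SYBR Green I 72 h growth assay on the K1 strain (2% haematocrit, 1% parasitaemia, 37 °C, 6% CO2/14% O2/80% N2, DMSO <0.5%), with 800 µM ascorbic acid in the medium as radical trap. Duplicates; artesunate as positive control; IC50 derived.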

The subject of data set [18] is Salmonella typhimurium. In words: Mutagenicity in Salmonella typhimurium TA100 at 2.5 mM after 1 hr by Ames test in absence of S9 fraction. The following applies: salmonella enterica subsp. enterica serovar typhimurium, 2500 µM. It is filed as toxicity, organism-based. The gist of the method: (§4)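 Tester strains were grown overnight in nutrient broth. 0.1 mL culture was incubated 1 h at 37 °C with shaking with compound (2.5–25 mM DMSO solutions), with or without 4% S9 mix. Top agar was added and the mix plated on Vogel-Bonner agar. Revertants were counted after 48 h at 37 °C in the dark. A twofold rise over spontaneous revertants counts as mutagenic.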

Data set [19] concerns Salmonella typhimurium. Description: Mutagenicity in Salmonella typhimurium TA97A at 2.5 mM after 1 hr by Ames test in absence of S9 fraction. It is filed as toxicity, organism-based. The following applies: salmonella enterica subsp. enterica serovar typhimurium, 2500 µM. A digest of the protocol:
as §4

For data set [20], the system named is Toxoplasma gondii. In words: Antitoxoplasmic activity against tachyzoite stage of Toxoplasma gondii PRU transfected with beta galactosidase infected in HFF assessed as parasite growth inhibition after 96 hrs by colorimetric microtiter assay. Type of data set: functional. A digest of the protocol: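 Confluent HFF monolayers (1×10^4 seeded) were infected with 2×10^3 PRU-β-Gal tachyzoites for 3 h. Compounds from DMSO (final <0.5%) were then added in triplicate for 96 h at 37 °C. CPRG was added at 500 µM final for 24 h more, then A570 read (630 nm reference). IC50 came from non-linear regression, mean of three experiments.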

Data set [21] in a line: Genotoxicity in DNA (unknown origin) incubated for 24 hrs in dark condition by methyl green displacement assay. The gist of the method:
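DNA-methyl green (4 mg in 20 mL 0.05 M Tris-HCl pH 7.5 with 7.5 mmol/L MgSO4) was shaken 24 h at 37 °C. It was then added to compound from DMSO (final <0.5%). A630 was read, and read again after 24 h at room temperature in the dark. DC50 is the concentration displacing 50% of methyl green.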

Data set [22] deals with HepG2. The data set is described as §1. It is filed as cell-based. The following applies: hepg2, 72 h, 72 h, read-out: CC50. A digest of the protocol: as §2
The test system of data set [23] is Plasmodium falciparum. Description: Antiplasmodial activity against multi-drug resistant Plasmodium falciparum K1 after 72 hrs by SYBR Green I dye-based fluorescence assay. The following applies: K1, 72 h.

The text below walks through data of ChEMBL document CHEMBL3414541, “Discovery of new thienopyrimidinone derivatives displaying antimalarial properties toward both erythrocytic and hepatic stages of Plasmodium” (Eur J Med Chem, 2015).

In general, IC50 refers to the concentration at which inhibition is half-maximal. For orientation: CC50 means the concentration giving 50% cytotoxicity.

On to `Cc1ccc(-c2cc3nc(NC(C)C)[nH]c(=O)c3s2)cc1.O=C(O)/C=C/C(=O)O`, for which the “Ratio CC50/IC50” value is given as 135 in data set [1], 148 in data set [4] and greater than 925 in data set [6]. Further, the IC50 was determined as 0.12 µM in data set [2]; 0.182 µM in [5] (Plasmodium falciparum, 3D7, 72 h); 0.8 µM in data set [7]. Moreover, the 50% cytotoxic concentration (CC50) at 72 h in data set [3] is greater than 111 µM; in [8], 26.9 µM.

As to `CCN(CC)CCCC(C)Nc1ccnc2cc(Cl)ccc12` (stereo not given) [CHLOROQUINE], in data set [9], the CC50 at 72 h is 1.6 µM. Besides, the figures for the IC50 in data set [2] and in data set [12] were 1.65 µM and 1460 µM, respectively. Also, the 50% cytotoxic concentration (CC50) at 24 h in [10] is 155 µM. Also, in data set [11], the Activity is given as 85%.

In the case of `CC(C)(C)Nc1nc2cc(-c3ccc(Cl)cc3)sc2c(=O)[nH]1`, the “Ratio CC50/IC50” value in [1] was 19; in data set [4], 44. For the same compound, the Activity entry in data set [13], in data set [15], in [18] and in data set [19] was “Non-toxic” each time. Further, the IC50 in data set [14] was greater than 10 µM; in [16], greater than 250 µM; in [17] it was 0.8 µM; in data set [5] it was 0.344 µM; in data set [20] it was greater than 10 µM; in data set [7], 0.8 µM. In [12], this compound displayed an IC50 greater than 25000 µM. The same compound showed a DC50 in [21] greater than 25000 µM. The CC50 in [22] stood at 15 µM.

As for `CN(C)c1nc2cc(-n3cnc4cc(-c5ccc(Cl)cc5)sc4c3=O)ccc2n1CCCN1CCCC1`, the IC50 in data set [23] is less than 10 µM.

With `Cc1ccc(-c2cc3nc(NC(C)(C)C)[nH]c(=O)c3s2)cc1`, the “Ratio CC50/IC50” value is recorded as 128 in data set [1] and 183 in [4]. The Activity result in [13], in data set [15], in [18] and in data set [19] was “Non-toxic” each time. Moreover, the IC50 in data set [14] was greater than 10 µM; in data set [16] it was greater than 500 µM; in [17], 0.2 µM; in data set [5], 0.14 µM; in data set [20] it was greater than 10 µM; in [7], 0.2 µM. This compound also yielded an IC50 in data set [12] of 21600 µM. In addition, the CC50 at 24 h in [10] was found to be 27.5 µM. Further, the DC50 in [21] was greater than 25000 µM. The CC50 in [22] was determined as 25.6 µM.
